Laboratory results as given in ChEMBL document CHEMBL1133996, “The synthesis of pseudomycin C' via a novel acid promoted side-chain deacylation of pseudomycin A” (2001).
Values after ≈ are worked out from the molar mass of the structure shown.

Assays:
Format in all cases: functional
Cryptococcus neoformans = experiment: Minimum inhibitory concentration tested in vitro against Cryptococcus neoformans
Procedure, shortened: (§1)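 Robotic broth microdilution: DMSO stocks diluted in broth to a starting 20 µg/mL, serial 2-fold dilutions. Yeasts grown on Sabouraud dextrose agar, 35°C, 24 h, suspended in saline and adjusted to 1 × 10^5 conidia/mL in Sabouraud dextrose broth (hemacytometer count).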

Candida albicans = experiment: Minimum inhibitory concentration tested in vitro against Candida albicans; procedure, shortened: as §1
Aspergillus fumigatus = experiment: Minimum inhibitory concentration tested in vitro against Aspergillus fumigatus
Procedure, shortened: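 A. fumigatus broth microdilution: spores teased from mycelia grown on potato dextrose agar into 0.1% Tween 80/saline, adjusted to 1 × 10^5 spores/mL in Sabouraud broth. Compounds from DMSO, starting at 20 µg/mL, serial 2-fold dilutions.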

Mus musculus [1] = experiment: Effective dose against Candida albicans tested in infected mice on intraperitoneal administration; settings: ip
Procedure, shortened: (§2)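 C. albicans systemic infection in mice: 2 × 10^6 blastoconidia iv (0.1 mL, lateral tail vein). Dosed ip (0.2 mL) at 0, 4, 24 and 48 h post-infection at 20, 10 and 5.0 mg/kg, six mice per level, in 4.0% hydroxypropyl β cyclodextrin/sodium acetate pH 7.0/1.75% dextrose; vehicle-dosed infected controls (10). Morbidity/mortality followed 7 days; ED50 by Reed–Muench.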

Histoplasma capsulatum = experiment: Minimum inhibitory concentration tested in vitro against Histoplasma capsulatum
Procedure, shortened: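 Robotic broth microdilution. Compounds dissolved in 100% DMSO, diluted in broth to start at 20 µg/mL in the first wells after inoculum, then serial 2-fold dilutions. Conidia suspended in saline and adjusted to 1 × 10^5 conidia/mL in Sabouraud dextrose broth. Incubated 48 h at 35 °C in ambient air. MIC = lowest concentration inhibiting 90–100% of visible growth vs untreated controls.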

Candida parapsilosis = experiment: Minimum inhibitory concentration tested in vitro against Candida parapsilosis; procedure, shortened: as §1
Mus musculus [2] = experiment: Effective dose administered intraperitoneally against Candida albicans infected mice; settings: ip; procedure, shortened: as §2
[3] = Cryptococcus neoformans, read-out: MIC
[4] = Candida albicans, read-out: MIC
[5] = Aspergillus fumigatus, read-out: MIC
[6] = Histoplasma capsulatum, read-out: MIC
[7] = Lodderomyces parapsilosis, read-out: MIC

With `C/C=C1/NC(=O)[C@H]([C@H](C)O)NC(=O)[C@H](CCN)NC(=O)[C@H](CCCCN)NC(=O)[C@H](CC(=O)O)NC(=O)[C@@H](CCN)NC(=O)[C@@H](NC(=O)CC(O)C(O)CCCCCCCCCC)COC(=O)[C@H]([C@H](O)CCl)NC(=O)[C@H]([C@H](O)C(=O)O)NC1=O` (stereo not given in full) as the molecule, how does the MIC (Cryptococcus neoformans; [3]) read?
The MIC was 0.078 µg/mL (≈ 0.0637 µM).

What about the MIC (Candida albicans; [4]) of the same molecule?
Its MIC is 0.625 µg/mL (≈ 0.511 µM).

And the MIC (Aspergillus fumigatus; [5])?
The MIC was 10 µg/mL (≈ 8.17 µM).

And the ED50 (Mus musculus [1])?
The ED50 was 7.1 mg/kg.

For `C/C=C1/NC(=O)[C@H]([C@H](C)O)NC(=O)[C@H](CCN)NC(=O)[C@H](CCCCN)NC(=O)[C@H](CC(=O)O)NC(=O)[C@@H](CCN)NC(=O)[C@@H](NC(=O)CCCCCCCCCCCCCCC)COC(=O)[C@H]([C@H](O)CCl)NC(=O)[C@H]([C@H](O)C(=O)O)NC1=O`, which MIC (Histoplasma capsulatum; [6]) is on record?
The MIC was 10 µg/mL (≈ 8.2 µM).

What about the MIC (Cryptococcus neoformans; [3]) of the same molecule?
Its MIC is 1.25 µg/mL (≈ 1.02 µM).

What about the MIC (Candida albicans; [4]) of the same molecule?
Its MIC is 10 µg/mL (≈ 8.2 µM).

And the MIC (Candida parapsilosis; [7])?
Its MIC is 10 µg/mL (≈ 8.2 µM).

`C/C=C1/NC(=O)[C@H]([C@H](C)O)NC(=O)[C@H](CCN)NC(=O)[C@H](CCCCN)NC(=O)[C@H](CC(=O)O)NC(=O)[C@@H](CCN)NC(=O)[C@@H](NC(=O)C[C@@H](O)CCCCCCCCCCCCC)COC(=O)[C@H]([C@H](O)CCl)NC(=O)[C@H]([C@H](O)C(=O)O)NC1=O` was tested. Which MIC (Histoplasma capsulatum; [6]) did it give?
Its MIC is 5 µg/mL (≈ 4.05 µM).

What about the MIC (Cryptococcus neoformans; [3]) of the same molecule?
The MIC was 5 µg/mL (≈ 4.05 µM).

And the MIC (Candida albicans; [4])?
The MIC was 5 µg/mL (≈ 4.05 µM).

What about the MIC (Aspergillus fumigatus; [5]) of the same molecule?
Its MIC is 20 µg/mL (≈ 16.2 µM).

And the MIC (Candida parapsilosis; [7])?
The MIC was 5 µg/mL (≈ 4.05 µM).

How did the MIC (Cryptococcus neoformans; [3]) turn out when `C/C=C1/NC(=O)[C@H]([C@H](C)O)NC(=O)[C@H](CCN)NC(=O)[C@H](CCCCN)NC(=O)[C@H](CC(=O)O)NC(=O)[C@@H](CCN)NC(=O)[C@@H](NC(=O)CC(O)CCCCCCCCC)COC(=O)[C@H]([C@H](O)CCl)NC(=O)[C@H]([C@H](O)C(=O)O)NC1=O` (stereo not given in full) was run?
Its MIC is 1.25 µg/mL (≈ 1.06 µM).

What about the MIC (Candida albicans; [4]) of the same molecule?
The MIC was 10 µg/mL (≈ 8.48 µM).

What about the MIC (Aspergillus fumigatus; [5]) of the same molecule?
The MIC was over 20 µg/mL.

`C/C=C1/NC(=O)[C@H]([C@H](C)O)NC(=O)[C@H](CCN)NC(=O)[C@H](CCCCN)NC(=O)[C@H](CC(=O)O)NC(=O)[C@@H](CCN)NC(=O)[C@@H](NC(=O)CC(O)C(O)CCCCCCCCCCCC)COC(=O)[C@H]([C@H](O)CCl)NC(=O)[C@H]([C@H](O)C(=O)O)NC1=O` (stereo not given in full) was tested. Which ED50 (Mus musculus [2]) did it give?
Its ED50 is over 5 mg/kg.

What about the MIC (Cryptococcus neoformans; [3]) of the same molecule?
The MIC was 0.02 µg/mL (≈ 0.016 µM).

What about the MIC (Candida albicans; [4]) of the same molecule?
The MIC was 0.078 µg/mL (≈ 0.0623 µM).

And the MIC (Aspergillus fumigatus; [5])?
Its MIC is 1.25 µg/mL (≈ 0.999 µM).

Which MIC (Cryptococcus neoformans; [3]) does the source give for `C/C=C1/NC(=O)[C@H]([C@H](C)O)NC(=O)[C@H](CCN)NC(=O)[C@H](CCCCN)NC(=O)[C@H](CC(=O)O)NC(=O)[C@@H](CCN)NC(=O)[C@@H](NC(=O)CC(O)C(O)CCCCCCCCCCC)COC(=O)[C@H]([C@H](O)CCl)NC(=O)[C@H]([C@H](O)C(=O)O)NC1=O` (stereo not given in full) here?
The MIC was 1.25 µg/mL (≈ 1.01 µM).

What about the MIC (Candida albicans; [4]) of the same molecule?
Its MIC is 2.5 µg/mL (≈ 2.02 µM).

And the MIC (Aspergillus fumigatus; [5])?
The MIC was over 20 µg/mL.

What does the source list for `C/C=C1/NC(=O)[C@H]([C@H](C)O)NC(=O)[C@H](CCN)NC(=O)[C@H](CCCCN)NC(=O)[C@H](CC(=O)O)NC(=O)[C@@H](CCN)NC(=O)[C@@H](NC(=O)CC(O)CCCCCCCCCCC)COC(=O)[C@H]([C@H](O)CCl)NC(=O)[C@H]([C@H](O)C(=O)O)NC1=O` (stereo not given in full)?
ED50 (Mus musculus [2]): 3.5 mg/kg; MIC (Cryptococcus neoformans; [3]): 0.02 µg/mL (≈ 0.0166 µM); MIC (Candida albicans; [4]): 0.156 µg/mL (≈ 0.129 µM); MIC (Aspergillus fumigatus; [5]): 10 µg/mL (≈ 8.28 µM)

`C/C=C1/NC(=O)[C@H]([C@H](C)O)NC(=O)[C@H](CCN)NC(=O)[C@H](CCCCN)NC(=O)[C@H](CC(=O)O)NC(=O)[C@@H](CCN)NC(=O)[C@@H](NC(=O)C[C@H](O)CCCCCCCCCCCCC)COC(=O)[C@H]([C@H](O)CCl)NC(=O)[C@H]([C@H](O)C(=O)O)NC1=O` (stereo in doubt; form 1) was tested. Which MIC (Histoplasma capsulatum; [6]) did it give?
Its MIC is 0.156 µg/mL (≈ 0.126 µM).

What about the MIC (Cryptococcus neoformans; [3]) of the same molecule?
Its MIC is under 0.01 µg/mL.

And the MIC (Candida albicans; [4])?
Its MIC is 0.039 µg/mL (≈ 0.0316 µM).

And the MIC (Aspergillus fumigatus)?
The MIC was 0.312 µg/mL (≈ 0.252 µM).

And the MIC (Candida parapsilosis; [7])?
The MIC was 0.039 µg/mL (≈ 0.0316 µM).

How did the MIC (Histoplasma capsulatum; [6]) turn out when `C/C=C1/NC(=O)[C@H]([C@H](C)O)NC(=O)[C@H](CCN)NC(=O)[C@H](CCCCN)NC(=O)[C@H](CC(=O)O)NC(=O)[C@@H](CCN)NC(=O)[C@@H](NC(=O)CC(O)CCCCCCCCCCCCC)COC(=O)[C@H]([C@H](O)CCl)NC(=O)[C@H]([C@H](O)C(=O)O)NC1=O` (stereo in doubt; form 1) was run?
The MIC was 0.312 µg/mL (≈ 0.252 µM).

What about the MIC (Cryptococcus neoformans; [3]) of the same molecule?
The MIC was under 0.01 µg/mL.

And the MIC (Candida albicans; [4])?
The MIC was 0.156 µg/mL (≈ 0.126 µM).

And the MIC (Aspergillus fumigatus; [5])?
Its MIC is 1.25 µg/mL (≈ 1.01 µM).

What about the MIC (Candida parapsilosis; [7]) of the same molecule?
Its MIC is 0.156 µg/mL (≈ 0.126 µM).

Which MIC (Histoplasma capsulatum) does the source give for `C/C=C1/NC(=O)[C@H]([C@H](C)O)NC(=O)[C@H](CCN)NC(=O)[C@H](CCCCN)NC(=O)[C@H](CC(=O)O)NC(=O)[C@@H](CCN)NC(=O)[C@@H](NC(=O)C[C@H](O)CCCCCCCCCCCCC)COC(=O)[C@H]([C@H](O)CCl)NC(=O)[C@H]([C@H](O)C(=O)O)NC1=O` (stereo in doubt; form 2) here?
The MIC was 0.156 µg/mL (≈ 0.126 µM).

What about the MIC (Candida albicans) of the same molecule?
The MIC was 0.039 µg/mL (≈ 0.0316 µM).

And the MIC (Aspergillus fumigatus)?
The MIC was 0.625 µg/mL (≈ 0.506 µM).

What about the MIC (Candida parapsilosis) of the same molecule?
Its MIC is 0.02 µg/mL (≈ 0.0162 µM).

Which ED50 (Mus musculus [2]) does the source give for `C/C=C1/NC(=O)[C@H]([C@H](C)O)NC(=O)[C@H](CCN)NC(=O)[C@H](CCCCN)NC(=O)[C@H](CC(=O)O)NC(=O)[C@@H](CCN)NC(=O)[C@@H](NC(=O)CC(O)CCCCCCCCCCCCC)COC(=O)[C@H]([C@H](O)CCl)NC(=O)[C@H]([C@H](O)C(=O)O)NC1=O` (stereo in doubt; form 2) here?
Its ED50 is 2.5 mg/kg.

What about the MIC (Cryptococcus neoformans) of the same molecule?
Its MIC is 0.005 µg/mL (≈ 0.00405 µM).

And the MIC (Candida albicans)?
The MIC was 0.156 µg/mL (≈ 0.126 µM).

And the MIC (Aspergillus fumigatus)?
The MIC was 0.625 µg/mL (≈ 0.506 µM).
